ChEMBL document CHEMBL1255334
The source made the active and inactive calls. The calls are words filed in the database; no cut-off is given here.

What was measured:
Format in all cases: functional, organism-based
[1] = test system: Mycobacterium tuberculosis; experiment: Antibacterial activity against Mycobacterium tuberculosis containing pncA gene with C deletion at nt 99 assessed as at 100 mg/liter
How it was run: (§1)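 Clinical M. tuberculosis isolates first grown on Löwenstein-Jensen medium 3 to 4 weeks at 37°C. Radiometric BACTEC 460 test in acidified PZA test medium. Inoculum: ~McFarland 1 suspension grown in 12B medium until growth index (GI) >300. Paired vials per strain: drug-free control and PZA 100 mg/liter. Read when control GI reached 200. Resistant if PZA-vial GI >11% of control GI, susceptible if <9%.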

[2] = test system: Mycobacterium tuberculosis; experiment: (§2) Antibacterial activity against Mycobacterium tuberculosis containing wild type PZase assessed as at 100 mg/liter; how it was run: as §1
[3] = test system: Mycobacterium tuberculosis; experiment: as §2; how it was run: as §1; remark: listed apart in the source

NC(=O)c1cnccn1
Activity [1]: inactive | Activity [2]: inactive | Activity [3]: Active
